Assay results as given in ChEMBL document CHEMBL1158804, “Lupane triterpenoids from Maytenus species” (J Nat Prod, 2005).
The source made the active and inactive calls. The rule behind the calls is not given here.

Tests used:
Staphylococcus aureus = experiment: Antibacterial activity against Staphylococcus aureus ATCC 6538 up to 40 ug/mL by broth microdilution method; type: functional, organism-based
Procedure, shortened: (§1)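 Compounds are dissolved in DMSO. The minimal inhibitory concentration is estimated by broth microdilution.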

[1] = test system: Staphylococcus epidermidis; experiment: Antibacterial activity against Staphylococcus epidermidis CECT 232 up to 40 ug/mL by broth microdilution method; type: functional, organism-based; procedure, shortened: as §1
[2] = test system: Staphylococcus saprophyticus; experiment: Antibacterial activity against Staphylococcus saprophyticus CECT 235 up to 40 ug/mL by broth microdilution method; type: functional, organism-based; procedure, shortened: as §1
Enterococcus faecalis = experiment: Antibacterial activity against Enterococcus faecalis CECT 795 up to 40 ug/mL by broth microdilution method; type: functional, organism-based; procedure, shortened: as §1
Bacillus subtilis = experiment: Antibacterial activity against Bacillus subtilis CECT 39 up to 40 ug/mL by broth microdilution method; type: functional, organism-based; procedure, shortened: as §1
Bacillus cereus = experiment: Antibacterial activity against Bacillus cereus CECT 496 up to 40 ug/mL by broth microdilution method; type: functional, organism-based; procedure, shortened: as §1
Bacillus pumilus = experiment: Antibacterial activity against Bacillus pumilus CECT 29 up to 40 ug/mL by broth microdilution method; type: functional, organism-based; procedure, shortened: as §1
Priestia megaterium = experiment: Antibacterial activity against Bacillus megaterium CECT 44 up to 40 ug/mL by broth microdilution method; type: functional, organism-based; procedure, shortened: as §1
[3] = test system: Mycolicibacterium smegmatis; experiment: Antibacterial activity against Mycobacterium smegmatis CECT 3032 up to 40 ug/mL by broth microdilution method; type: functional, organism-based; procedure, shortened: as §1
Escherichia coli = experiment: Antibacterial activity against Escherichia coli CECT 99 up to 40 ug/mL by broth microdilution method; type: functional, organism-based; procedure, shortened: as §1
Proteus mirabilis = experiment: Antibacterial activity against Proteus mirabilis CECT170 up to 40 ug/mL by broth microdilution method; type: functional, organism-based; procedure, shortened: as §1
Salmonella = experiment: Antibacterial activity against Salmonella sp. CECT 456 up to 40 ug/mL by broth microdilution method; type: functional, organism-based; procedure, shortened: as §1
Pseudomonas aeruginosa = experiment: Antibacterial activity against Pseudomonas aeruginosa AK 958 up to 40 ug/mL by broth microdilution method; type: functional, organism-based; procedure, shortened: as §1
Candida albicans = experiment: Antifungal activity against Candida albicans UBC1 up to 40 ug/mL by broth microdilution method; type: functional, organism-based
Procedure, shortened: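 The yeast is grown on Sabouraud agar at 37 °C. Compounds are dissolved in DMSO, and the minimal inhibitory concentration is estimated by broth microdilution.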

HeLa = experiment: Cytotoxicity against human HeLa cells after 48 hrs by MTT assay; type: functional, cell-based
Procedure, shortened: (§2)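 Monolayers are cultured in DMEM with 5% fetal calf serum and 1% penicillin-streptomycin at 37 °C, 5% CO2 and 90% humidity. Exponentially growing cells (2 × 10^4 cells/well) are exposed to a range of compound concentrations for 48 h at 37 °C. Viability is read by colorimetric MTT reduction.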

HEp-2 = experiment: Cytotoxicity against human Hep2 cells after 48 hrs by MTT assay; type: functional, cell-based; conditions: HEp-2, 48 h; procedure, shortened: as §2
Vero = experiment: Cytotoxicity against african green monkey Vero cells after 48 hrs by MTT assay; type: cell-based; conditions: Chlorocebus sabaeus; procedure, shortened: as §2

| SMILES | Activity (Staphylococcus aureus) | Activity [1] | Activity [2] | Activity (Enterococcus faecalis) | Activity (Bacillus subtilis) | Activity (Bacillus cereus) | Activity (Bacillus pumilus) | Activity (Priestia megaterium) | Activity [3] | Activity (Escherichia coli) | Activity (Proteus mirabilis) | Activity (Salmonella) | Activity (Pseudomonas aeruginosa) | Activity (Candida albicans) | IC50 (HeLa) [µg/mL] | IC50 (HEp-2) [µg/mL] | IC50 (Vero) [µg/mL] |
| --- | --- | --- | --- | --- | --- | --- | --- | --- | --- | --- | --- | --- | --- | --- | --- | --- | --- |
| CC(C)[C@@H]1CC[C@]2(C)CC[C@]3(C)[C@@H](CC[C@@H]4[C@@]5(C)CC[C@H](OC(=O)/C=C/c6ccc(O)c(O)c6)C(C)(C)[C@@H]5CC[C@]43C)[C@@H]12 | inactive | inactive | inactive | inactive | inactive | inactive | inactive | inactive | inactive | inactive | inactive | inactive | inactive | inactive | > 10 | > 10 | > 10 |
| C=C(C)[C@@H]1CC[C@]2(CO)CC[C@]3(C)[C@H](C[C@@H](O)[C@@H]4[C@@]5(C)CC[C@@H](O)C(C)(C)[C@@H]5CC[C@]43C)[C@@H]12 | inactive | inactive | inactive | inactive | inactive | inactive | inactive | inactive | inactive | inactive | inactive | inactive | inactive | inactive | > 10 | > 10 | > 10 |
| C=C(C)[C@@H]1CC[C@]2(CO)CC[C@]3(C)[C@H](CC[C@@H]4[C@@]5(C)CC[C@H](O)C(C)(C)[C@@H]5[C@H](O)C[C@]43C)[C@@H]12 | inactive | inactive | inactive | inactive | inactive | inactive | inactive | inactive | inactive | inactive | inactive | inactive | inactive |  | > 10 | > 10 | > 10 |
| C=C(C)[C@@H]1CC[C@]2(CO)CC[C@]3(C)[C@H](CC[C@@H]4[C@@]5(C)CC[C@H](OC(=O)/C=C/c6ccc(O)c(O)c6)C(C)(C)[C@@H]5CC[C@]43C)[C@@H]12 | inactive | inactive | inactive | inactive | inactive | inactive | inactive | inactive | inactive | inactive | inactive | inactive | inactive | inactive | > 10 | > 10 | > 10 |
| C=C(C)[C@@H]1CC[C@]2(CO)CC[C@]3(C)[C@H](CC[C@@H]4[C@@]5(C)C=CC(=O)C(C)(C)[C@@H]5CC[C@]43C)[C@@H]12 | inactive | inactive | inactive | inactive | inactive | inactive | inactive | inactive | inactive | inactive | inactive | inactive | inactive |  | > 10 | > 10 | > 10 |
